ChEMBL document CHEMBL4118021, “Studies of TAK1-centered polypharmacology with novel covalent TAK1 inhibitors” (Bioorg Med Chem, 2017)
Each block holds one compound with its values, some of them ahead of it. Active and inactive are the calls of the source. No cut-off for these calls is given here.

Columns and labels:
Plectin (Homo sapiens) = Plectin (Homo sapiens) (UniProt Q15149); assay: Binding affinity to PLEC in human NCI-H358 cells at 1 uM by mass spectrometry based pull down assay; type: cell-based
[1] = molecular target: Long-chain-fatty-acid--CoA ligase 1 (Homo sapiens) (UniProt P33121); assay: Binding affinity to ACSL1 in human NCI-H358 cells at 1 uM by mass spectrometry based pull down assay; type: cell-based
In short: (§1)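 NCI-H23 or NCI-H358 cells were grown and lysed. Lysates were incubated overnight at 4 °C with 1 μM biotinylated covalent probe or DMSO, then pulled down on streptavidin beads. Proteins were run on polyacrylamide gels and stained with Coomassie. Bands were excised, digested and identified by mass spectrometry.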

[2] = molecular target: Phosphoinositide 3-kinase regulatory subunit 4 (Homo sapiens) (UniProt Q99570); assay: Binding affinity to PIK3R4 in human NCI-H23 cells at 1 uM by mass spectrometry based pull down assay; type: cell-based
[3] = molecular target: Clustered mitochondria protein homolog (Homo sapiens) (UniProt O75153); assay: Binding affinity to CLUH in human NCI-H23 cells at 1 uM by mass spectrometry based pull down assay; type: cell-based
[4] = molecular target: Cytosolic iron-sulfur assembly component 2A (Homo sapiens) (UniProt Q9H5X1); assay: Binding affinity to FAM96A in human NCI-H23 cells at 1 uM by mass spectrometry based pull down assay; type: cell-based
[5] = molecular target: Protein phosphatase 1G (Homo sapiens) (UniProt O15355); assay: Binding affinity to PPM1G in human NCI-H358 cells at 1 uM by mass spectrometry based pull down assay; type: cell-based
[6] = molecular target: Glycogen synthase kinase-3 alpha (Homo sapiens) (UniProt P49840); assay: Binding affinity to GSK3A in human NCI-H358 cells at 1 uM by mass spectrometry based pull down assay; type: cell-based
[7] = molecular target: Amidophosphoribosyltransferase (Homo sapiens) (UniProt Q06203); assay: Binding affinity to PPAT in human NCI-H23 cells at 1 uM by mass spectrometry based pull down assay; type: cell-based
[8] = molecular target: Protein transport protein Sec23A (Homo sapiens) (UniProt Q15436); assay: Binding affinity to SEC23A in human NCI-H358 cells at 1 uM by mass spectrometry based pull down assay; type: cell-based
[9] = molecular target: E3 ubiquitin-protein ligase TRIM33 (Homo sapiens) (UniProt Q9UPN9); assay: Binding affinity to TRIM33 in human NCI-H23 cells at 1 uM by mass spectrometry based pull down assay; type: cell-based
[10] = molecular target: Endothelial differentiation-related factor 1 (Homo sapiens) (UniProt O60869); assay: Binding affinity to EDF1 in human NCI-H23 cells at 1 uM by mass spectrometry based pull down assay; type: cell-based
[11] = molecular target: Multifunctional methyltransferase subunit TRM112-like protein (Homo sapiens) (UniProt Q9UI30); assay: Binding affinity to TRMT112 in human NCI-H23 cells at 1 uM by mass spectrometry based pull down assay; type: cell-based
[12] = molecular target: UV radiation resistance-associated gene protein (Homo sapiens) (UniProt Q9P2Y5); assay: Binding affinity to UVRAG in human NCI-H23 cells at 1 uM by mass spectrometry based pull down assay; type: cell-based
[13] = molecular target: Phosphatidylinositol 3-kinase catalytic subunit type 3 (Homo sapiens) (UniProt Q8NEB9); assay: Binding affinity to PIK3C3 in human NCI-H23 cells at 1 uM by mass spectrometry based pull down assay; type: cell-based
[14] = molecular target: NAD(P)H dehydrogenase [quinone] 1 (Homo sapiens) (UniProt P15559); assay: Binding affinity to NQO1 in human NCI-H23 cells at 1 uM by mass spectrometry based pull down assay; type: cell-based
[15] = molecular target: Apoptosis-inducing factor 1, mitochondrial (Homo sapiens) (UniProt O95831); assay: Binding affinity to AIFM1 in human NCI-H23 cells at 1 uM by mass spectrometry based pull down assay; type: cell-based; in short: as §1
[16] = molecular target: Isocitrate dehydrogenase [NAD] subunit alpha, mitochondrial (Homo sapiens) (UniProt P50213); assay: Binding affinity to IDH3A in human NCI-H358 cells at 1 uM by mass spectrometry based pull down assay; type: cell-based
[17] = molecular target: Aldehyde dehydrogenase family 16 member A1 (Homo sapiens) (UniProt Q8IZ83); assay: Binding affinity to ALDH16A1 in human NCI-H23 cells at 1 uM by mass spectrometry based pull down assay; type: cell-based; in short: as §1
[18] = molecular target: N-acetyl-D-glucosamine kinase (Homo sapiens) (UniProt Q9UJ70); assay: Binding affinity to NAGK in human NCI-H358 cells at 1 uM by mass spectrometry based pull down assay; type: cell-based
[19] = molecular target: Ribonucleoside-diphosphate reductase large subunit (Homo sapiens) (UniProt P23921); assay: Binding affinity to RRM1 in human NCI-H358 cells at 1 uM by mass spectrometry based pull down assay; type: cell-based
[20] = molecular target: Ribosomal protein S6 kinase alpha-6 (Homo sapiens) (UniProt Q9UK32); assay: Inhibition of human RSK4 (1 to 397 residues) expressed in mammalian expression system assessed as enzyme activity at 1 uM by KINOMEScan assay relative to control; set-up: scale not given: the % may be the effect or the level left
In short: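 In vitro ATP-site competition binding assay across a panel of 456 kinases, with compound tested at 1 and 10 μM.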

[21] = molecular target: Macrophage-stimulating protein receptor (Homo sapiens) (UniProt Q04912); assay: Inhibition of RON in human SKCO1 cells at 1 uM after 4 hrs using biotin labeled IQCAIKSLSR probe by mass-spectrometric analysis relative to control; type: cell-based
[22] = molecular target: T1, Mitogen-activated protein kinase kinase kinase 7 (Homo sapiens) (UniProt O43318); assay: Inhibition of TAK1 in RA patient-derived synovial fibroblasts assessed as inhibition of TNFalpha-induced cytokine secretion at 3 uM preincubated for 3 hrs followed by TNFalpha stimulation measured after 18 hrs by sandwich immunoassay
T1 sequence (whole entry): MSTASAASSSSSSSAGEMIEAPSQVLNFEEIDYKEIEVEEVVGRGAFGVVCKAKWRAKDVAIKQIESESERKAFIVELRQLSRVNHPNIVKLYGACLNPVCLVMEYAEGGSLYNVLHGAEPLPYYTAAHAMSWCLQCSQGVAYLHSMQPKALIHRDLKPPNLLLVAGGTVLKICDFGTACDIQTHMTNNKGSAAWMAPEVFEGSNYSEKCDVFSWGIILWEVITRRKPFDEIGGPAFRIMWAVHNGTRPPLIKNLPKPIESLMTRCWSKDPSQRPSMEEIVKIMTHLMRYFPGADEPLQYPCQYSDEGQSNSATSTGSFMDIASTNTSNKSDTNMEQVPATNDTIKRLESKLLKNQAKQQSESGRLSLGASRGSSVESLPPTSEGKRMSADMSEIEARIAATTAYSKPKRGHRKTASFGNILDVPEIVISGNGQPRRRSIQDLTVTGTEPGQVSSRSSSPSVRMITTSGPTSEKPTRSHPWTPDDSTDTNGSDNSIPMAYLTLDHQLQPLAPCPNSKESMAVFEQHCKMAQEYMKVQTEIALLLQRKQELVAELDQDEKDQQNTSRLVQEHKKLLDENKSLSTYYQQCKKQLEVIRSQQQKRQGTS
In short: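 Primary RA synovial fibroblasts (donor RA2159) seeded 1000 cells/well and grown ~24 h at 37 °C, 5% CO2. Starved overnight in basal medium, then ~4 h in basal medium with 0.1% BSA. Two adjacent wells pooled per replicate, in biological duplicate. Supernatants diluted 1:3 and run on Luminex 27-plex/21-plex sandwich immunoassays for 48 analytes, with spiked-ligand and mock-supernatant background controls.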

Chain of Cytosolic iron-sulfur assembly component 2A (Homo sapiens) (Q9H5X1 whole entry): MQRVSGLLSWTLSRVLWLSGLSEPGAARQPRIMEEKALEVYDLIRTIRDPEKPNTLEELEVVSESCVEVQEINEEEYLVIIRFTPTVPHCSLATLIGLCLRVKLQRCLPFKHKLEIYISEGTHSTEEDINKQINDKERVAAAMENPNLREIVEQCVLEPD
Chain of Long-chain-fatty-acid--CoA ligase 1 (Homo sapiens) (P33121 whole entry): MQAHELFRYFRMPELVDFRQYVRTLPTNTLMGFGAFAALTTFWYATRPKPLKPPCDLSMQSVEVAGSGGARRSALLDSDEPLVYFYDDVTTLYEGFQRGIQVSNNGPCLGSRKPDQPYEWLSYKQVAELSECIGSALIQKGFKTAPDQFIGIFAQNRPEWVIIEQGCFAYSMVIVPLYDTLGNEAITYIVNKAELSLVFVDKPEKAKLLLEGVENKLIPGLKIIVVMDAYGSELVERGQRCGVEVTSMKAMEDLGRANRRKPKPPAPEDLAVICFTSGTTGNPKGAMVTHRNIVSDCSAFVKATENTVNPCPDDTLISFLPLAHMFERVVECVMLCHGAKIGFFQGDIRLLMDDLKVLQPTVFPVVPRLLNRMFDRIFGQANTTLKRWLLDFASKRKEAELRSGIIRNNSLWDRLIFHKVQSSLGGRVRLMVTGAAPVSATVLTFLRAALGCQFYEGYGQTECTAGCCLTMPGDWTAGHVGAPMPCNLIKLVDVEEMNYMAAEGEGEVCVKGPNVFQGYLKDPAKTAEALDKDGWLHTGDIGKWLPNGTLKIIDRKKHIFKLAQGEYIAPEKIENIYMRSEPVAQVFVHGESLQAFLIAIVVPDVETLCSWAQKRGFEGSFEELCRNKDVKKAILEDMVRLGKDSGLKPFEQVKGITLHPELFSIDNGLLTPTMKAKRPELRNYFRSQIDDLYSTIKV
Chain of Multifunctional methyltransferase subunit TRM112-like protein (Homo sapiens) (Q9UI30 whole entry): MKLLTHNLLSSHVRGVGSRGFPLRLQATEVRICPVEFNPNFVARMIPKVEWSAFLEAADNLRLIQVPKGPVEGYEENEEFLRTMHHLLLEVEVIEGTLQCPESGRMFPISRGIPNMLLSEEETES
Chain of Protein phosphatase 1G (Homo sapiens) (O15355 whole entry): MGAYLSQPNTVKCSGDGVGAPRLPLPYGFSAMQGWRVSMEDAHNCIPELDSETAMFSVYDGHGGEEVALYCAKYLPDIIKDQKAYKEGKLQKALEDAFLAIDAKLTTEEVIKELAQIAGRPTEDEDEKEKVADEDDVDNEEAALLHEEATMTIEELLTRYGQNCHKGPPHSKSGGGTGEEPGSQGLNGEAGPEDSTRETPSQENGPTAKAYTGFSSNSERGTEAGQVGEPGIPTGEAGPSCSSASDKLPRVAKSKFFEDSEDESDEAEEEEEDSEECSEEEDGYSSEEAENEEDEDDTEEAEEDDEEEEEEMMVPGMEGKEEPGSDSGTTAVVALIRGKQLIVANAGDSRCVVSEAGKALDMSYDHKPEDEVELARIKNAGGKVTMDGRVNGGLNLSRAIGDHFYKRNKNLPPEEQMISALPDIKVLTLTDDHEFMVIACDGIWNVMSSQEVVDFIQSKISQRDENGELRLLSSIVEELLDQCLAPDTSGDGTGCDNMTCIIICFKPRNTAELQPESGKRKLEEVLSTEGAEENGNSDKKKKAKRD
Chain of Ribonucleoside-diphosphate reductase large subunit (Homo sapiens) (P23921 whole entry, the tested form may be a part): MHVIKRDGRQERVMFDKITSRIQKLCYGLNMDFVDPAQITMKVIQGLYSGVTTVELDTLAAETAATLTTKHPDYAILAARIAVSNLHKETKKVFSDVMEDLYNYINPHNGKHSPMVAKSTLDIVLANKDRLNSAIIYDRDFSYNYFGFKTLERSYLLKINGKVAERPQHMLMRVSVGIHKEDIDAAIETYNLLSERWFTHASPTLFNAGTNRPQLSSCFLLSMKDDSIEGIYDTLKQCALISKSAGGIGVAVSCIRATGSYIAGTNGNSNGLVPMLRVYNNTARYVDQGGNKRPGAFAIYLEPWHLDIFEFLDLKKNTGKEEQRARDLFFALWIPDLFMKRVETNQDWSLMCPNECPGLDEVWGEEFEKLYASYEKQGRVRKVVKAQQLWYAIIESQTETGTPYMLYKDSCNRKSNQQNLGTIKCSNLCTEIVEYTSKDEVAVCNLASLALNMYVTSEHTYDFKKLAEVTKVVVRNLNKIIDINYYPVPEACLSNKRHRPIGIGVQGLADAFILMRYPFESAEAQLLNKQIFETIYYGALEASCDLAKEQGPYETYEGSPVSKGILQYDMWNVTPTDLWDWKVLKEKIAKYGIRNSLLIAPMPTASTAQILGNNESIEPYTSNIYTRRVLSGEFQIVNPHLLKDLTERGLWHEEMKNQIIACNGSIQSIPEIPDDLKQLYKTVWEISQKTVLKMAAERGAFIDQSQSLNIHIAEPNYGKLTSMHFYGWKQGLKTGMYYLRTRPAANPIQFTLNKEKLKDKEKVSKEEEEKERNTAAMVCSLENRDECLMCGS
Chain of UV radiation resistance-associated gene protein (Homo sapiens) (Q9P2Y5 whole entry): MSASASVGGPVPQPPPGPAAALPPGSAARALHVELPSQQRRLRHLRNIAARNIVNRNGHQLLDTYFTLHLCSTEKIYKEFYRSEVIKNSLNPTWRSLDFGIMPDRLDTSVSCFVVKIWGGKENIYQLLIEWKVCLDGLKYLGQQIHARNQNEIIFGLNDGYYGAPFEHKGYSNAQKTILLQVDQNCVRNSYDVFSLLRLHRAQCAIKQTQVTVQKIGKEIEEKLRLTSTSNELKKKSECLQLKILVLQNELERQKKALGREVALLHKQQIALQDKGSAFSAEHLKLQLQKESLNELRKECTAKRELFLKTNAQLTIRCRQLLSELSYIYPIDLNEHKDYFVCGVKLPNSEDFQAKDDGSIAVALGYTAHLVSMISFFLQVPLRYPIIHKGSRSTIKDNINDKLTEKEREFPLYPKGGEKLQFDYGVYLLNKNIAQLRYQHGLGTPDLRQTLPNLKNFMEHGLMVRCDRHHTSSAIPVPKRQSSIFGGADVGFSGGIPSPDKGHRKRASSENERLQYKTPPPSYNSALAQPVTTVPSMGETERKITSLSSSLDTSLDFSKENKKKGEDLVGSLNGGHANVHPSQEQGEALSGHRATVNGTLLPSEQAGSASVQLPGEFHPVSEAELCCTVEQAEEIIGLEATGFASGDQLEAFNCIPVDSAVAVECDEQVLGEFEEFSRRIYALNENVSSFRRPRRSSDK
Chain of Phosphoinositide 3-kinase regulatory subunit 4 (Homo sapiens) (Q99570 whole entry): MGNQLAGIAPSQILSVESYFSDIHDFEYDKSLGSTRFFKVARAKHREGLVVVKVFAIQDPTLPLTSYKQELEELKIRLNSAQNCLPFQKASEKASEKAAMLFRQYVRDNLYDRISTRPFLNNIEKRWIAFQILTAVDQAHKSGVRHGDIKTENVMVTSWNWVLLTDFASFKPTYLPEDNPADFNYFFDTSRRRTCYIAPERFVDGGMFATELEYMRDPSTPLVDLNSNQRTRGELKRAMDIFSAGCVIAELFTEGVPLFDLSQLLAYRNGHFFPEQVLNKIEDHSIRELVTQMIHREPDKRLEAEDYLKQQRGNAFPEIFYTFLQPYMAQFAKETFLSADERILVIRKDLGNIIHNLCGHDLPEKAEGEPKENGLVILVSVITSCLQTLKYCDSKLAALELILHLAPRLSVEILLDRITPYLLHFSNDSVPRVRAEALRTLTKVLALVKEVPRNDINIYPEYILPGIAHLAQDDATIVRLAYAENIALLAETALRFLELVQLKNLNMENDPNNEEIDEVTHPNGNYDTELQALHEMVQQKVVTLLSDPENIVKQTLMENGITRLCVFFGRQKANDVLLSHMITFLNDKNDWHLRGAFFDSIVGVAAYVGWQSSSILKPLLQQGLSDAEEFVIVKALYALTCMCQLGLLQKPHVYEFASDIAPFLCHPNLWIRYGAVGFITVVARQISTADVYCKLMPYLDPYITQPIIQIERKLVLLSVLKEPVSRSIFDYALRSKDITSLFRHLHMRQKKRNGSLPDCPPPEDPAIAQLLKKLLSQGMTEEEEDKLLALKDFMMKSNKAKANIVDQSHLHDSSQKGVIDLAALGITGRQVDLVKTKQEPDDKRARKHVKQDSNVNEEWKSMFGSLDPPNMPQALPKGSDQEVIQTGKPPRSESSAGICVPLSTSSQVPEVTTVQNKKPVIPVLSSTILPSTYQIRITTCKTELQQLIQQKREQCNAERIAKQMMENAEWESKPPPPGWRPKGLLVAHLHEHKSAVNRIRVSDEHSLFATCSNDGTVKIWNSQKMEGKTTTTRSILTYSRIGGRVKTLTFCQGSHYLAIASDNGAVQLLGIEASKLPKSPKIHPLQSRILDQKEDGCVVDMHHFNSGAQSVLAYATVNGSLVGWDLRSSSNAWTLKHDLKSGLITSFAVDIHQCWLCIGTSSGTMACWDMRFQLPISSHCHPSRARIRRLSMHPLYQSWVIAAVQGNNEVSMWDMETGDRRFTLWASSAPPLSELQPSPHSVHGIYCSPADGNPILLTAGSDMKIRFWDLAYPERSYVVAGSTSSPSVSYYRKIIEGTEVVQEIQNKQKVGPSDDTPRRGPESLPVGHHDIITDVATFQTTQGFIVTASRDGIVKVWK
Chain of N-acetyl-D-glucosamine kinase (Homo sapiens) (Q9UJ70 whole entry): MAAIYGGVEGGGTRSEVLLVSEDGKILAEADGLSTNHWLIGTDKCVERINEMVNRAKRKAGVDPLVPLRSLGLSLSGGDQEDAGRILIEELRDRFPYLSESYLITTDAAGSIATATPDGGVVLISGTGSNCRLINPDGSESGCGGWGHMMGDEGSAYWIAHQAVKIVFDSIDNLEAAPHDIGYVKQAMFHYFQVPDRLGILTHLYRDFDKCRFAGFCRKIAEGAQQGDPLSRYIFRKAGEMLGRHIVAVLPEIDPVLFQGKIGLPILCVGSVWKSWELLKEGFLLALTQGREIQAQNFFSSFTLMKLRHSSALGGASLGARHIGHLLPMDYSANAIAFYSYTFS
Chain of Endothelial differentiation-related factor 1 (Homo sapiens) (O60869 whole entry): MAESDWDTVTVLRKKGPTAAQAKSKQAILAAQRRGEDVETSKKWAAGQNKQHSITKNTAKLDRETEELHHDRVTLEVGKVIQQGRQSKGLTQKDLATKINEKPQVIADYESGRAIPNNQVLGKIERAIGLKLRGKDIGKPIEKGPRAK

- Activity (Plectin (Homo sapiens)): Active
- Activity [1]: Active
- Activity [2]: Active
- Activity [3]: Active
- Activity [4]: Active
- Activity [5]: Active
- Activity [6]: Active
- Activity [7]: Active
- Activity [8]: Active
- Activity [9]: Active
- Activity [10]: Active
- Activity [11]: Active
- Activity [12]: Active
- Activity [13]: Active
- Activity [14]: Active
- Activity [15]: Active
- Activity [16]: Active
- Activity [17]: Active
- Activity [18]: Active
- Activity [19]: Active
SMILES: C=CC(=O)Nc1ccccc1Nc1nc(Nc2ccc(N3CCN(CCOCCOCCOCCNC(=O)CCCC[C@@H]4SC[C@@H]5NC(=O)N[C@@H]54)CC3)cc2)ncc1Cl

SMILES: COc1cc(O)c2c(c1)/C=C/C[C@H](O)[C@H](O)C(=O)/C=C\C[C@H](C)OC2=O
- Activity [20]: 34%

SMILES: C=CC(=O)Nc1ccccc1Oc1nc(Nc2cnn(CCOC)c2)ncc1Cl
- inhibition [21]: -4.2%
- inhibition [22]: Active
